Values belong to the compound of their own block, whether it stands above or below them.
How the values were obtained:
[1] = tested on: Ileal sodium/bile acid cotransporter (hamster); assay: Inhibition of ASBT as [3H]taurocholate uptake in hamster ileal ring at 30 ug/mL; conditions: Syrian hamster
[2] = Ratio between total non HDL-cholesterol and HDL-cholesterol in hamster at a dose of 1.0 mg/kg; type: functional
Method in brief: (§1)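 Chow-fed male Syrian golden hamsters were dosed by oral gavage in 0.5% carboxymethylcellulose each evening for 14 consecutive days, with free access to chow and water. Animals were weighed daily and killed the morning after the 14th dose. Serum lipoprotein cholesterol profiles were measured, and the ratio of non-HDL (VLDL plus LDL) cholesterol to HDL-cholesterol was calculated.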

Mesocricetus auratus [3] = assay: Evaluated for total non HDL- cholesterol in hamster at a dose of 10.0 mg/kg
Cricetinae gen. sp. [4] = assay: Evaluated for total serum cholesterol in hamster at a dose of 10.0 mg/kg; type: functional, Cricetulus griseus
Method in brief: (§2)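 Chow-fed male Syrian golden hamsters dosed orally by gavage in 0.5% carboxymethylcellulose vehicle once daily in the evening for 14 consecutive days at 0.3, 1, 3, 10, 30 or 100 mg/kg/day. Chow and water were given freely and animals weighed daily. They were sacrificed the morning after the 14th dose. Serum was assayed for triglycerides, total cholesterol and lipoprotein cholesterol (VLDL+LDL, HDL).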

Cricetinae gen. sp. [5] = assay: Evaluated for total non HDL- cholesterol in hamster at a dose of 3.0 mg/kg; type: functional
Method in brief: as §2

Cricetinae gen. sp. [6] = assay: Evaluated for total HDL-cholesterol in hamster at a dose of 30.0 mg/kg; type: functional
Method in brief: as §2

Cricetinae gen. sp. [7] = assay: Evaluated for total triglycerides in hamster at a dose of 10.0 mg/kg; type: functional, Cricetulus griseus
Method in brief: as §2

Cricetinae gen. sp. [8] = assay: Evaluated for total serum cholesterol in hamster at a dose of 1.0 mg/kg; type: functional, Cricetulus griseus
Method in brief: as §2

Cricetinae gen. sp. [9] = assay: Evaluated for total serum cholesterol in hamster at a dose of 3.0 mg/kg; type: functional, Cricetulus griseus
Method in brief: as §2

Cricetinae gen. sp. [10] = assay: Evaluated for total HDL-cholesterol in hamster at a dose of 1.0 mg/kg; type: functional
Method in brief: as §2

Cricetinae gen. sp. [11] = assay: Evaluated for total serum cholesterol in hamster at a dose of 100.0 mg/kg; type: functional, Cricetulus griseus
Method in brief: as §2

[12] = Ratio between total non HDL-cholesterol and HDL-cholesterol in hamster at a dose of 3.0 mg/kg; type: functional
Method in brief: as §1

[13] = Ratio between total non HDL-cholesterol and HDL-cholesterol in hamster at a dose of 100.0 mg/kg; type: functional
Method in brief: as §1

Cricetinae gen. sp. [14] = assay: Evaluated for total triglycerides in hamster at a dose of 30.0 mg/kg; type: functional, Cricetulus griseus
Method in brief: as §2

[15] = Ratio between total non HDL-cholesterol and HDL-cholesterol in hamster at a dose of 10.0 mg/kg; type: functional
Method in brief: as §1

Cricetinae gen. sp. [16] = assay: Evaluated for total HDL-cholesterol in hamster at a dose of 3.0 mg/kg; type: functional
Method in brief: as §2

Cricetinae gen. sp. [17] = assay: Evaluated for total HDL-cholesterol in hamster at a dose of 100.0 mg/kg; type: functional
Method in brief: as §2

Cricetinae gen. sp. [18] = assay: Evaluated for total non HDL- cholesterol in hamster at a dose of 100.0 mg/kg; type: functional
Method in brief: as §2

Cricetinae gen. sp. [19] = assay: Evaluated for total triglycerides in hamster at a dose of 1.0 mg/kg; type: functional, Cricetulus griseus
Method in brief: as §2

Cricetinae gen. sp. [20] = assay: Evaluated for total triglycerides in hamster at a dose of 3.0 mg/kg; type: functional, Cricetulus griseus
Method in brief: as §2

Cricetinae gen. sp. [21] = assay: Evaluated for total non HDL- cholesterol in hamster at a dose of 30.0 mg/kg; type: functional
Method in brief: as §2

Mesocricetus auratus [22] = assay: Evaluated for total triglycerides in hamster at a dose of 100.0 mg/kg
Cricetinae gen. sp. [23] = assay: Evaluated for total non HDL- cholesterol in hamster at a dose of 0.3 mg/kg; type: functional
Method in brief: as §2

[24] = Ratio between total non HDL-cholesterol and HDL-cholesterol in hamster at a dose of 0.3 mg/kg; type: functional
Method in brief: as §1

Cricetinae gen. sp. [25] = assay: Evaluated for total triglycerides in hamster at a dose of 0.3 mg/kg; type: functional, Cricetulus griseus
Method in brief: as §2

Cricetinae gen. sp. [26] = assay: Evaluated for total HDL-cholesterol in hamster at a dose of 0.3 mg/kg; type: functional
Method in brief: as §2

[27] = Ratio between total non HDL-cholesterol and HDL-cholesterol in hamster at a dose of 30.0 mg/kg; type: functional
Method in brief: as §1

Cricetinae gen. sp. [28] = assay: Evaluated for total serum cholesterol in hamster at a dose of 30.0 mg/kg; type: functional
Method in brief: as §2

Cricetinae gen. sp. [29] = assay: Evaluated for total non HDL- cholesterol in hamster at a dose of 1.0 mg/kg; type: functional
Method in brief: as §2

Cricetinae gen. sp. [30] = assay: Evaluated for total HDL-cholesterol in hamster at a dose of 10.0 mg/kg; type: functional
Method in brief: as §2

Cricetinae gen. sp. [31] = assay: Evaluated for total serum cholesterol in hamster at a dose of 0.3 mg/kg; type: functional
Method in brief: as §2

Compound: CCN(C(=O)c1cn(-c2cc(OC)cc(OC)c2)c2cc(OCCCCC[N+]34CCN(CC3)CC4)ccc2c1=O)c1cc(F)cc(F)c1
inhibition at 30 µg/mL [1]: 67%

Compound: CCN(C(=O)c1cn(-c2cc(OC)cc(OC)c2)c2cc(OCCCCCCC[N+]34CCN(CC3)CC4)ccc2c1=O)c1cc(F)cc(F)c1.[Br-]
Ratio [2]: 1.1
Non-HDL-C (Mesocricetus auratus [3]): 74.3 mg/dL
TC (Cricetinae gen. sp. [4]): 144.1 mg/dL
Non-HDL-C (Cricetinae gen. sp. [5]): 94.1 mg/dL
HDL-C (Cricetinae gen. sp. [6]): 63.9 mg/dL
TG (Cricetinae gen. sp. [7]): 217.6 mg/dL
TC (Cricetinae gen. sp. [8]): 166.9 mg/dL
TC (Cricetinae gen. sp. [9]): 174.3 mg/dL
HDL-C (Cricetinae gen. sp. [10]): 81.7 mg/dL
TC (Cricetinae gen. sp. [11]): 118.9 mg/dL
Ratio [12]: 1.2
Ratio [13]: 0.9
TG (Cricetinae gen. sp. [14]): 235 mg/dL
Ratio [15]: 1.1
HDL-C (Cricetinae gen. sp. [16]): 80.2 mg/dL
HDL-C (Cricetinae gen. sp. [17]): 61.9 mg/dL
Non-HDL-C (Cricetinae gen. sp. [18]): 57 mg/dL
TG (Cricetinae gen. sp. [19]): 249.3 mg/dL
TG (Cricetinae gen. sp. [20]): 270.8 mg/dL
Non-HDL-C (Cricetinae gen. sp. [21]): 78.9 mg/dL
TG (Mesocricetus auratus [22]): 217.7 mg/dL
Non-HDL-C (Cricetinae gen. sp. [23]): 75.7 mg/dL
Ratio [24]: 0.9
TG (Cricetinae gen. sp. [25]): 142.7 mg/dL
HDL-C (Cricetinae gen. sp. [26]): 81.8 mg/dL
Ratio [27]: 1.3
TC (Cricetinae gen. sp. [28]): 142.8 mg/dL
Non-HDL-C (Cricetinae gen. sp. [29]): 85.2 mg/dL
inhibition at 30 µg/mL [1]: 100%
HDL-C (Cricetinae gen. sp. [30]): 69.8 mg/dL
TC (Cricetinae gen. sp. [31]): 157.4 mg/dL

Compound: CCN(C(=O)c1cn(-c2cc(OC)cc(OCCCCCCC[N+]34CCN(CC3)CC4)c2)c2cc(OC)ccc2c1=O)c1cc(F)cc(F)c1
inhibition at 30 µg/mL [1]: 86%

Compound: CCN(C(=O)c1cn(-c2ccc(OCc3ccc(C[N+]45CCN(CC4)CC5)cc3)cc2)c2cc(OC)ccc2c1=O)c1cc(F)cc(F)c1
inhibition at 30 µg/mL [1]: 41%

Compound: CCN(C(=O)c1cn(-c2cc(OC)cc(OCc3ccc(C[N+]45CCN(CC4)CC5)cc3)c2)c2cc(OC)ccc2c1=O)c1cc(F)cc(F)c1
inhibition at 30 µg/mL [1]: 71%

Compound: CCN(C(=O)c1cn(-c2cc(OC)cc(OC)c2)c2cc(OCCCCCCCC[N+]34CCN(CC3)CC4)ccc2c1=O)c1cc(F)cc(F)c1
inhibition at 30 µg/mL [1]: 94%

Compound: CCN(C(=O)c1cn(-c2cc(OC)cc(OCCCCCC[N+]34CCN(CC3)CC4)c2)c2cc(OC)ccc2c1=O)c1cc(F)cc(F)c1
inhibition at 30 µg/mL [1]: 83%

Second part, the compound after the results:

inhibition at 30 µg/mL [1]: 88%
Compound: CCN(C(=O)c1cn(-c2cc(OC)cc(OC)c2)c2cc(OCCCCCC[N+]34CCN(CC3)CC4)ccc2c1=O)c1cc(F)cc(F)c1

inhibition at 30 µg/mL [1]: 64%
Compound: CCN(C(=O)c1cn(-c2cc(OC)cc(OC)c2)c2cc(OC)ccc2c1=O)c1cc(F)cc(F)c1

inhibition at 30 µg/mL [1]: 83%
Compound: CCN(C(=O)c1cn(-c2cc(OC)cc(OCCCCCCCC[N+]34CCN(CC3)CC4)c2)c2cc(OC)ccc2c1=O)c1cc(F)cc(F)c1

inhibition at 30 µg/mL [1]: 24%
Compound: CCN(C(=O)c1cn(-c2cc(OC)cc(OC)c2)c2cc(OCCCC[N+]34CCN(CC3)CC4)ccc2c1=O)c1cc(F)cc(F)c1

inhibition at 30 µg/mL [1]: 71%
Compound: CCN(C(=O)c1cn(-c2cc(OC)cc(OC)c2)c2cc(OCc3ccc(C[N+]45CCN(CC4)CC5)cc3)ccc2c1=O)c1cc(F)cc(F)c1

inhibition at 30 µg/mL [1]: 64%
Compound: CCN(C(=O)c1cn(-c2ccc(OC)cc2)c2cc(OC)ccc2c1=O)c1cc(F)cc(F)c1

Source: ChEMBL document CHEMBL1147591, “A novel class of apical sodium-dependent bile acid transporter inhibitors: the amphiphilic 4-oxo-1-phenyl-1,4-dihydroquinoline derivatives” (Bioorg Med Chem Lett, 2004)
